Test results taken from PubChem BioAssay AID504666 (Broad Institute, 2011).
Values joined by “and” are separate entries in the source; they are usually repeats but may differ in a detail not shown here. Equal entries are not always repeated. Records with an inconclusive call do not appear. Active and inactive are the calls of the source.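 The calls were made as follows: active = compounds lowering the viability signal in every test, with half-maximal concentration at most ten times the top dose; inconclusive = mixed test calls, a flat partial drop, or a poor fit; inactive = all tests inactive.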

tested on: HMLE_sh_eGFP viability, CellTiter-Glo luminescence, 72 h; test: cytotoxicity toward control HMLE_sh_eGFP cells, dose response, counter-screen for breast cancer stem cell project, cell-based, CellTiter-Glo luminescence, 72 h, dry powder, set 6 (AID 504666); conditions: not given
Summary of the method: (§1)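 dosing = 100 nL pinned compound | system = HMLE_sh_eGFP cells | detection = CellTiter-Glo luminescence | times = ~70-74 h compound exposure, 37 °C | medium = serum-free culture medium for cell plating and exposure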

Row | Structure (SMILES) | AC50
1 | Cc1csc(NC(=O)c2ccc(COc3cc(Cl)ccc3Cl)o2)n1 | 0.063 µM
2 | COc1cccc(OCc2ccc(C(=O)Nc3nc(C)cs3)o2)c1 | 1.65 µM
3 | Cc1csc(NC(=O)c2ccc(COc3ccccc3F)o2)n1 | 0.089 µM
4 | Cc1csc(NC(=O)c2ccc(CNc3ccccc3)o2)n1 | 2.62 µM
5 | Cc1csc(NCc2ccc(COc3ccccc3)o2)n1 | 20.7 µM
6 | Cc1csc(NC(=O)c2coc(COc3ccccc3)c2)n1 | 2.78 µM
7 | C/C(=C\C(=O)NC1=NCCS1)c1ccc(CC(C)C)cc1 | 27.4 µM
8 | Cc1cc(Br)ccc1OCC(=O)N/N=C/c1ccc[nH]1 | 17.7 µM
9 | CC(C)c1ccc(C2CC2C(=O)NC2=NCCS2)cc1 (stereo not drawn) | 23.9 µM
10 | Cc1csc(NC(=O)c2ccoc2COc2ccccc2)n1 | 20.5 µM
11 | CC(C)c1ccc(/C=C/C(=O)Nc2cncs2)cc1 | 9.59 µM
12 | CC(C)c1ccc(/C=C/C(=O)NC2=NCCS2)cc1 | 21.7 µM
13 | Cc1csc(NC(=O)c2ccc(COC3CCCCC3)o2)n1 | 18.5 µM
14 | Cc1csc(NC(=O)c2ccc(COCc3ccccc3)o2)n1 | 10.5 µM
15 | Cc1csc(NC(=O)c2ccc(COc3cccc(Oc4ccccc4)c3)o2)n1 | 0.738 µM
16 | CC(C)Cc1ccc(/C=C/C(=O)NC2=NCCS2)cc1 | 1.07 µM

Row | Structure (SMILES) | AC50
17 | Cc1csc(NC(=O)c2ccc(COc3cccc(Cl)c3)o2)n1 | 9.15 µM
18 | Cc1csc(NC(=O)c2ccc(COc3cccc(F)c3)o2)n1 | 18.6 µM
19 | Cc1csc(NC(=O)c2ccc(COc3ccccc3)o2)n1 | 21.1 µM
20 | COc1ccc(OCc2ccc(C(=O)Nc3nc(C)cs3)o2)c(F)c1 | 14.2 µM
21 | COc1ccc(Cl)c(OCc2ccc(C(=O)Nc3nc(C)cs3)o2)c1 | 0.166 µM
22 | CC(C)c1ccc(/C=C/C(=O)Nc2nc(C(F)(F)F)cs2)cc1 | 8.98 µM
23 | O=C(Nc1nc(C(F)(F)F)cs1)c1ccc(COc2ccccc2)o1 | 19.3 µM
24 | COc1ccc2nc(NC(=O)c3ccc(COc4ccccc4)o3)sc2c1 | 2.54 µM
25 | CCc1ccc(/C=C/C(=O)NC2=NCCS2)cc1 | 28.3 µM
26 | Cc1cccc(OCc2ccc(C(=O)Nc3nc(C)cs3)o2)c1 | 0.254 µM and 1.98 µM
27 | CCOc1cccc(OCc2ccc(C(=O)Nc3nc(C)cs3)o2)c1 | 4.16 µM
28 | O=C(Nc1nc2c(Cl)cccc2s1)c1ccc(COc2ccccc2)o1 | 31.3 µM
29 | Cc1ccc(OCc2ccc(C(=O)Nc3nc(C)cs3)o2)cc1 | 6.79 µM
30 | Cc1csc(NC(=O)c2ccc(COc3cccc(OC(F)(F)F)c3)o2)n1 | 0.667 µM
31 | Cc1csc(NC(=O)c2ccc(CCc3ccccc3)o2)n1 | 5.68 µM
32 | N#Cc1csc(NC(=O)c2ccc(COc3ccccc3)o2)n1 | 23.1 µM

tested on: not listed separately; test: as above; conditions: HMLE_sh_eGFP viability, CellTiter-Glo luminescence, 72 h; at 19.5 µM (top of the series)
Summary of the method: as §1

Row | Structure (SMILES) | activity change, negative = toxicity
33 | CC(C)NC(=O)c1ccc(COc2ccccc2)o1 | 0.674% (inactive)
34 | Cc1cc(C)c(OCC(=O)N/N=C/c2ccc[nH]2)c(C)c1 | -14% (inactive)
35 | Cc1coc(NC(=O)c2ccc(COc3ccccc3)o2)n1 | -6.36% (inactive)
36 | Cc1coc(NC(=O)/C=C/c2ccc(C(C)C)cc2)n1 | -9.8% (inactive)
37 | Cc1csc(NC(=O)c2ccc(COc3cccc(S(C)(=O)=O)c3)o2)n1 | -5.74% (inactive)
38 | Cc1csc(NC(=O)c2ccc(COC(C)C)o2)n1 | 7.01% (inactive)
39 | COc1ccc(/C=C/C(=O)NC2=NCCS2)c(OC)c1 | -4.82% (inactive)
40 | O=C(Nc1nncs1)c1ccc(COc2ccccc2)o1 | 8.89% (inactive)
41 | CCN(CC)C(=O)c1ccc(COc2ccccc2)o1 | -2.12% (inactive)
42 | C/C(=C\C(=O)NC1=NCCS1)c1ccc(C)cc1 | -6.97% (inactive)
43 | Cc1csc(NC(=O)c2ccc(COC(C)(C)C)o2)n1 | -6.71% (inactive)
44 | Cc1csc(NC(=O)c2ccc(CS(=O)(=O)c3ccccc3)o2)n1 | 1.03% (inactive)
45 | CC(C)c1ccc(/C=C/C(=O)N(C)C2=NCCS2)cc1 | -2.24% (inactive)

same assay, conditions: HMLE_sh_eGFP viability, CellTiter-Glo luminescence, 72 h; at 30 µM (top of the series)

Row | Structure (SMILES) | activity change, negative = toxicity
46 | Cc1ccc2cc(C(=O)NC3=NCCS3)n(C)c2c1 | -2.52% (inactive)
47 | COc1ccc(OC)c2sc(NC(=O)c3ccc(COc4ccccc4)o3)nc12 | -8.62% (inactive)
48 | Cc1csc(NC(=O)c2cocc2COc2ccccc2)n1 | 8.46% (inactive)
